# Fam108B inh – Fam108B inhibition, counter-screen for RBBP9 inhibitors; recombinant Fam108B, FP-Rh probe fluorescence polarization; inhibition, % at 9.51 µM; hit rate 0.33% among 300,000; AID 1947;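 active = inhibition above the screen mean inhibition plus 3 SD, computed separately per campaign, cut at about 18% in these data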;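 note: inhibitors lower polarization as less probe binds the enzyme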
# procasp3 activ – activators of human procaspase-3. P42574. recombinant procaspase-3 D3A, Ac-DEVD-pNA absorbance 405 nm. activation, % at 8.5 µM. hit rate 0.11% among 330,000. AID 463141;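 active = activation above the mean of all tested compounds plus 3 SD, cut at about 21% in these data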;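 note: 0% = DMSO alone and 100% = DMSO wells spiked with extra 5 µM PC-3 D3A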
#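 Test system: Procaspase-3 D3A mutant; medium: Zinc-free HEPES/NaCl buffer with 0.01% Triton X-100 at pH 7.4; reagent: DEVD-pNA substrate; doses: one concentration, 8.5 µM nominal, 0.8% DMSO; times: 1 h preincubation plus 2 h reaction at 25 °C; signal: Epi-absorbance at 405 nm of released p-nitroaniline, 0 and 120 min; replicates: singlicate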
# LYPLA2 counter – blocks human lysophospholipase 2, a PME1 counter-screen. O95372. recombinant LYPLA2, FP-Rh probe fluorescence polarization. inhibition, % at 5.9 µM. hit rate 0.38% among 320,000;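 active = inhibition above the screen-wide mean plus 3 SD, limit set per campaign, cut at about 26% in these data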;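 note: 0% = LYPLA2 with DMSO and 100% = wells lacking LYPLA2 enzyme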
# LYPLA1 inh – blocks human lysophospholipase 1, a PME1 counter-screen. recombinant LYPLA1, FP-Rh probe fluorescence polarization. inhibition, % at 5.9 µM. hit rate 0.16% among 320,000. AID 2174;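 active = inhibition above the mean of all tested compounds plus 3 SD, set per campaign, cut at about 14% in these data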;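 note: inhibitors block serine hydrolase probe labeling of LYPLA1 so polarization falls; 0% = enzyme with DMSO and 100% = wells lacking LYPLA1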
# procasp7 counter – counter-screen for procaspase-3 activators: activators of human procaspase-7; P55210; recombinant procaspase-7, Ac-DEVD-pNA absorbance 405 nm; D23A/D198A/D206A triple mutant, cannot self-cleave; scale: DMSO 0, 5 µM enzyme 100; activation, % at 8.5 µM; hit rate 0.093% among 330,000; AID 463210;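 active = percent activation above the screen-wide mean plus 3 SD, cut at about 25% in these data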
# Target sequence (P55210 whole entry D23A/D198A/D206A): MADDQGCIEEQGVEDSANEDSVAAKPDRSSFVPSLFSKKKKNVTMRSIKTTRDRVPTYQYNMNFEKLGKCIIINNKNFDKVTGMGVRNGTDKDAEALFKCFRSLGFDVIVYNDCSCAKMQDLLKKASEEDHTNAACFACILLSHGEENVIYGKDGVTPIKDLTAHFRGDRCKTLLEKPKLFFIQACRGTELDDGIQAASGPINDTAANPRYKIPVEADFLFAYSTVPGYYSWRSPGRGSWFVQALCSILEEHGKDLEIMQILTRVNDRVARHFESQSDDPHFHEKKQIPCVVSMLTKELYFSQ
#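 Assay system: Uncleavable procaspase-7 mutant enzyme / Input: 2 µM procaspase-7 mutant as dispensed / Dosing: single nominal 8.5 µM compound dose, 0.8% DMSO final / Timing: 1 h enzyme–compound preincubation and 2 h substrate reaction, both 25 °C / Detection: p-Nitroaniline absorbance at 405 nm, read at 0 and 120 min / Replication: singlicate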
# PME-1 primary – PME-1 (human) inhibition; inhibition, % at 5.9 µM; recombinant PME-1, FP-Rh probe fluorescence polarization; Q9Y570; hit rate 0.53% among 320,000;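 active = inhibition above the campaign mean of all compounds plus 3 SD, cut at about 26% in these data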;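 note: competitive labeling of PME-1 active site by serine hydrolase directed probe; 0% = PME-1 with DMSO and 100% = wells lacking PME-1 enzyme; inhibitors block probe labeling so polarization falls and inhibition rises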
# Target sequence (Q9Y570 whole entry, looked up): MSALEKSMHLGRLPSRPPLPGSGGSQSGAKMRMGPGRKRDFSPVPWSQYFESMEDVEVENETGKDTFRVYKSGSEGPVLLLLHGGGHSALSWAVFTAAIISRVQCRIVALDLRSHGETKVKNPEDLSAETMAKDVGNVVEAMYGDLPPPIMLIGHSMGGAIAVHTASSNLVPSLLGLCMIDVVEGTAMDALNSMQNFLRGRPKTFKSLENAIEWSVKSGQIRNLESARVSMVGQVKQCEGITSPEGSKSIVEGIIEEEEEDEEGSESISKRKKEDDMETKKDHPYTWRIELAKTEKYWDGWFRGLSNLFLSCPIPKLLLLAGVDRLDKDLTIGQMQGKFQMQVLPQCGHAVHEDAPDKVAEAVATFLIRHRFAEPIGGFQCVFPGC
# Fam108b inh conf – confirmation of mouse Fam108b serine hydrolase inhibitors; shares compounds with Fam108B inh; recombinant Fam108b, FP-Rh probe fluorescence polarization; inhibition, % at 9.51 µM; hit rate 44% among 930;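 active = inhibition above a limit from the primary screen, the mean over all compounds plus 3 SD, cut at about 19% in these data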;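 note: 0% = median of active Fam108b wells and 100% = catalytically dead S170A mutant; inhibitors free the probe so polarization falls as inhibition rises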
# Fam108b inh – inhibits mouse Fam108b in gel-based ABPP; hit rate 44% among 260; recombinant Fam108b, fluorophosphonate probe; shares compounds with Fam108B inh; inhibition, % at 20 µM; AID 588649; in the data active = inhibition above about 40%
# * marks the source's active call; other numbers are inactive results; . = not tested or not shown. Hits are enriched below; roughly 1% of the tested compounds scored in any of these assays.
SMILES,Fam108B inh,procasp3 activ,LYPLA2 counter,LYPLA1 inh,procasp7 counter,PME-1 primary,Fam108b inh conf,others
CC(=O)Oc1cc2c3c(c1)/C(=C1/SC(=S)NC1=O)C(=O)N3C(C)(C)C=C2C,19*,-15,9,7,-22,25,22*,
Cc1ccc(S(=O)(=O)/N=C2\C=C(Nc3cccc(C(=O)O)c3)C(=O)c3ccccc32)c(C)c1,35*,-1,4,-4,6,23,49*,Fam108b inh=15
CCOC(=O)c1c(NC(=O)Nc2ccccc2)sc(C)c1C,22*,1,-3,-7,-16,21,6,
O=C(O)COc1ccccc1/C=N/Nc1ccc(S(=O)(=O)Nc2ccc(Cl)cc2)cc1[N+](=O)[O-],18*,-4,3,3,-18,50*,24*,
O=[N+]([O-])c1cc(/C=N/Nc2nc3ccccc3[nH]2)c(O)cc1O,19*,-6,19,2,5,17,17,
CCN1CCc2c(sc(N)c2C#N)C1,6,1,-3,2,-7,-2,.,
CC(=O)c1cccc(N(CC(=O)Nc2ccccc2C(=O)N2CCCC2)S(C)(=O)=O)c1,3,-2,-4,-3,0,-1,.,
COc1ccc(NC(=O)C2CCN(C(=O)c3ccccc3)CC2)cc1OC,3,2,-2,2,1,1,.,
Cc1ccccc1N(C(=O)c1snc(C(N)=O)c1N)C(C(=O)NC1CCCCC1)c1ccc(O)cc1 (stereo not given),1,13,-8,-4,22,0,.,
COc1cc2nc(Nc3ccc(C)c(Cl)c3)nc(N)c2cc1OC,23*,-1,4,6,-1,35*,16,
CCCCCNC(=O)c1ccc2c(=O)[nH]c3c(C(=O)NCC4CCCO4)sc(=S)n3c2c1 (stereo not given),21*,-1,16,-1,-6,8,12,
CCOC(=O)N1CCN(C(=O)c2cc(COc3c(F)cccc3F)on2)CC1,3,4,10,3,6,3,.,
O=C(O)C1=CC(=C(c2ccc(O)c(C(=O)O)c2)c2ccc(O)c(C(=O)O)c2)C=CC1=O,53*,5,-8,-12,2,-55,32*,
Nc1c(S(=O)(=O)O)cc(NC(=O)c2ccccc2)c2c1C(=O)c1ccccc1C2=O,53*,-8,16,14,-8,54*,50*,
O=C/C=C/c1c(-c2ccccc2)cc2oc3ccccc3cc1-2,27*,-8,-6,2,-7,6,-12,
C[C@@H]1C(c2ccc(F)cc2)=NN(c2ccccc2)[C@H]1C(=O)N1CCOC1=O,.,4,.,.,7,.,.,
COc1ccc(-c2nc(CSCC(=O)NCCCN3CCCC3=O)c(C)o2)cc1OC,-5,8,1,-2,6,0,.,
Cc1cc(C)nc(/N=C(\N)Nc2cccc(OCc3ccccc3)c2)n1,-1,-5,1,-1,5,0,.,
O=C(NCc1ccccc1)c1ccc2c(=O)[nH]c3c(C(=O)NCC4CCCO4)sc(=S)n3c2c1 (stereo not given),34*,-1,4,7,-7,11,20*,
[S-]c1nnc(-c2ccc(Br)cc2)n1-c1ccccc1.[Zn+2],-6,-8,4,2,-10,1,.,
COc1ccc(NC(=O)Cn2c([N+](=O)[O-])cnc2C)cc1Cl,1,5,24,-1,6,2,.,
Brc1ccc(C2=Nc3cccc4cccc(c34)N2)o1,19*,2,-1,-4,7,3,12,
O=C(NCC1CC1)c1ccc(Nc2nc3ccc(Br)cc3[nH]2)cc1,19*,-4,-6,-13,-1,7,48*,Fam108b inh=75*
O=C(O)c1cc(S(=O)(=O)N2CCN(C(=O)c3ccco3)CC2)c(Cl)cc1Cl,-6,-4,-4,3,6,-6,.,
Oc1ccccc1-c1ccn[nH]1,.,8,.,.,3,.,.,
SMILES,Fam108B inh,procasp3 activ,LYPLA2 counter,LYPLA1 inh,procasp7 counter,PME-1 primary,Fam108b inh conf,others
Cc1cc(Br)cc2c1NC(=O)C2(O)CC(=O)c1ccco1 (stereo not given),0,13,-6,0,2,0,.,
O=C1CC(c2ccccc2)=NN1c1nc(-c2ccccc2)cs1,19*,-9,-16,-14,-17,11,9,
N#Cc1c(Cl)c(Cl)c2nnc(-c3ccc(Br)cc3)n2c1Cl,19*,-2,5,2,-1,17,10,
NC(=O)Nc1ccccc1C(=O)N1CCC(O)(c2ccc(Cl)cc2)CC1,43*,2,-3,-3,-3,6,1,
Nc1nc2ccccc2n1/N=C/c1ccc(Br)cc1,29*,5,-3,-2,-3,11,35*,
CCc1ccc(NC(=O)C(C)n2nc(C)c([N+](=O)[O-])c2C)cc1 (stereo not given),1,6,0,1,-1,2,.,
O=[N+]([O-])c1ccc2nc(-c3ccc(Cl)cc3)[nH]c2c1,20*,-8,-12,-10,-3,-11,6,
COc1ccc(OC)c(S(=O)(=O)N2CCCC(C(=O)NCc3cccnc3)C2)c1 (stereo not given),-2,5,-5,-2,-4,-5,.,
O=C(NCCc1c[nH]c2ccccc12)OCCCCOC(=O)NCCc1c[nH]c2ccccc12,23*,10,8,-6,-1,9,-3,
CCOc1ncccc1C(=O)OC(C)C(=O)Nc1ccc(N2CCOCC2)cc1 (stereo not given),.,3,.,.,-1,.,.,
COc1cccc(C2CCCN2Cc2nc(-c3cnccn3)no2)c1 (stereo not given),2,9,2,-2,-1,3,.,
O=C(O)c1ccc(N=Nc2c(O)[nH]c3ccc(Br)cc23)cc1,5,1,5,2,2,0,.,
O=C1/C(=C/c2cccs2)SC(=S)N1NS(=O)(=O)c1ccccc1,-3,-13,-6,-1,-3,6,.,
CC(C(=O)O)N1C(=O)/C(=C/C=C/c2ccco2)SC1=S (stereo not given),30*,-13,-6,-6,-18,-22,14,

# Assay outcomes (PubChem BioAssay)
